Legend:
[1] = system: Rattus norvegicus; assay: Compound was evaluated for the hypolipidemic activity in Sprague-Dawley rats at a dose of 20 mg/kg orally for Serum triglyceride at 16th day; type: functional; conditions: route oral
Summary of the method: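 Sprague–Dawley male rats (~350 g) received 20 mg/kg per day orally, with 1% CMC as the vehicle control; N = 6. Tail-vein blood was taken between 8:00 and 9:30 a.m. on days 9 and 16 and spun for 3 min to obtain serum. Cholesterol was measured by a modified Liebermann–Burchard reaction and triglyceride by kit. Values are % control ± SD; significance by Student's t test.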

[2] = system: Mus musculus; assay: In Vivo effect for the hypolipidemic activity on Hepatic lipoprotein lipase in CF1 mice after 16 days administered orally at a dose of 20 mg/kg; type: functional; conditions: route oral
Summary of the method: (§1)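 CF1 male mice are dosed orally at 10–60 mg/kg per day for 16 days, with 1% CMC as the control vehicle. Liver is homogenized at 10% in 0.25 M sucrose + 0.001 M EDTA, pH 7.2. Enzymes are assayed by literature methods, with Lowry protein. Activity is given as % of control (X ± SD, N = 6), with p from Student's t test.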

[3] = target: T1, Cholesterol 7-alpha-hydroxylase (Cytochrome P450 7A1) (Mus musculus, UniProt Q64505); assay: In vitro percent Cholesterol 7-alpha-hydroxylase activity in mouse CF1 liver microsomes at 200 uM; set-up: species or system Microsome; conditions: read-out: Control
Summary of the method: (§2)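 Mouse liver enzymes assayed in vitro on 10% homogenates of CF1 male mouse liver, with test drug added at 50–200 μM. Each enzyme follows a published procedure. Protein is measured by Lowry. Activity is given as % of untreated control (X ± SD, N = 6).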

[4] = system: Mus musculus; assay: In Vivo effect for the hypolipidemic activity on phosphatidate phosphohydrolase in CF1 mice after 16 days administered orally at a dose of 60 mg/kg; type: organism-based; set-up: dose 60 mg/kg; summary of the method: as §1
[5] = target: Acetyl-CoA carboxylase 1 (Mus musculus) (UniProt Q5SWU9); assay: In Vivo effect for the hypolipidemic activity on Acetyl-CoA carboxylase in CF1 mice after 16 days administered orally at a dose of 20 mg/kg; type: functional, organism-based; set-up: dose 20 mg/kg; summary of the method: as §1
[6] = system: Mus musculus; assay: Compound was evaluated for the hypolipidemic activity in CF1 male mice at a dose of 10 mg/kg orally for Serum cholesterol at 16th day; type: functional; conditions: route oral
Summary of the method: (§3)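 CF1 male mice received the agent orally in 1% CMC at 10–60 mg/kg per day. Tail-vein blood was taken on days 9 and 16. Serum cholesterol was measured by modified Liebermann–Burchard on duplicate 25-µL samples, and serum triglyceride on day 16 in duplicate 50-µL samples. Values are % of vehicle control, mean ± SD, N = 6; Student's t test.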

[7] = target: T2, Sterol O-acyltransferase 1 (Mus musculus) (UniProt Q61263); assay: In Vivo effect for the hypolipidemic activity on Acyl-COA cholesterol acyltransferase in CF1 mice after 16 days of oral administration at a dose of 10 mg/kg; type: functional, organism-based; set-up: dose 10 mg/kg; summary of the method: as §1
T2 sequence (whole entry): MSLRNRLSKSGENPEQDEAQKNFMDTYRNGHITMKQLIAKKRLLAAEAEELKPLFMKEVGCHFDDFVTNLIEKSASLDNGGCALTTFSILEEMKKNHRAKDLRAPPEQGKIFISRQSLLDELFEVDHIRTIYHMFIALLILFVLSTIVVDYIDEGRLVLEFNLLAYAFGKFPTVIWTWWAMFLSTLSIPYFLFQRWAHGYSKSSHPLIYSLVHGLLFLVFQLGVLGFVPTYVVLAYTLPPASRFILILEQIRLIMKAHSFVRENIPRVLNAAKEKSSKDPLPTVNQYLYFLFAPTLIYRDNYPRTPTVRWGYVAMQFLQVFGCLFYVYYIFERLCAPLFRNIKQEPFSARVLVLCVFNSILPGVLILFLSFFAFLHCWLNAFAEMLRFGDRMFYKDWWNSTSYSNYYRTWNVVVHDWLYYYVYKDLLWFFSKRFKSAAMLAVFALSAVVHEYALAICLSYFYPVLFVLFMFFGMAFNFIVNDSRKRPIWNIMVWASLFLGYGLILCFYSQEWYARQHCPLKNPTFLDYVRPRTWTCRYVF

[8] = species: Mus musculus; assay: In Vitro evaluation for the CF1 liver enzyme activity on phosphatidate phosphohydrolase at concentration 100 uM; summary of the method: as §2
[9] = species: Mus musculus; assay: In Vitro evaluation for the CF1 liver enzyme activity on Hepatic lipoprotein lipase at concentration 100 uM; type: functional; summary of the method: as §2
[10] = target: T1, Cholesterol 7-alpha-hydroxylase (Cytochrome P450 7A1); assay: In vivo effect on Cholesterol 7-alpha-hydroxylase activity in CF1 mice after 16 days at 40 mg/kg oral dose; type: functional, organism-based; set-up: dose 40 mg/kg, route oral; conditions: read-out: Control; summary of the method: as §1
[11] = target: T2, Sterol O-acyltransferase 1 (Mus musculus); assay: In Vivo effect for the hypolipidemic activity on Acyl-COA cholesterol acyltransferase in CF1 mice after 16 days of oral administration at a dose of 60 mg/kg; type: functional, organism-based; set-up: dose 60 mg/kg; summary of the method: as §1
[12] = system: Mus musculus; assay: Compound was evaluated for the hypolipidemic activity in CF1 male mice at a dose of 20 mg/kg orally for Serum triglyceride at 16th day; type: functional; conditions: route oral; summary of the method: as §3
[13] = system: Rattus norvegicus; assay: Compound was evaluated for the hypolipidemic activity at 20 mg/kg per day orally for 14 days on triglycerides content in rat small intestine.; type: functional; conditions: route oral
Summary of the method: (§4)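 Male Sprague–Dawley rats were dosed orally for 14 days. Liver, small intestine and a 24-h fecal collection were lipid-extracted. Extracts were assayed for cholesterol (modified Liebermann–Burchard), triglyceride (enzymatic kit), neutral lipids, phospholipids and protein. Values are % of 1% CMC vehicle control, mean ± SD, N = 6.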

[14] = system: Rattus norvegicus; assay: Compound was evaluated for the hypolipidemic activity at 20 mg/kg per day orally for 14 days on protein content in rat small intestine.; type: functional; conditions: route oral; summary of the method: as §4
[15] = target: T2, Sterol O-acyltransferase 1 (Mus musculus); assay: In Vitro evaluation for the CF1 liver enzyme activity on Acyl cholesterol acyltransferase at concentration 200 uM; type: functional, tissue-based
Summary of the method: (§5)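 Liver was taken from CF1 male mice and made into 10% homogenates, which were incubated with test compound at 50, 100 or 200 µM. Each enzyme was assayed by its literature method, and protein was measured by Lowry. N = 6. Activity is expressed as % of untreated control ± SD.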

[16] = system: Mus musculus; assay: In Vivo effect for the hypolipidemic activity on phosphatidate phosphohydrolase in CF1 mice after 16 days administered orally at a dose of 20 mg/kg; type: organism-based; set-up: dose 20 mg/kg; summary of the method: as §1
[17] = target: Acetyl-CoA carboxylase 1 (Mus musculus) (UniProt Q5SWU9); assay: In Vitro evaluation for the CF1 liver enzyme activity on Acetyl-CoA carboxylase at concentration 200 uM; summary of the method: as §5
[18] = system: Rattus norvegicus; assay: Compound was evaluated for the hypolipidemic activity at 20 mg/kg per day orally for 14 days on protein content in rat feces.; type: functional; conditions: route oral; summary of the method: as §4
[19] = target: T2, Sterol O-acyltransferase 1 (Mus musculus); assay: In Vitro evaluation for the CF1 liver enzyme activity on Acyl cholesterol acyltransferase at concentration 100 uM; type: functional, tissue-based; summary of the method: as §5
[20] = species: Mus musculus; assay: In Vitro evaluation for the CF1 liver enzyme activity on Hepatic lipoprotein lipase at concentration 200 uM; type: functional; summary of the method: as §2
[21] = system: Rattus norvegicus; assay: Compound was evaluated for the hypolipidemic activity at 20 mg/kg per day orally for 14 days on triglycerides content in rat lipoprotein chylomicron; p</=0.001; type: functional; conditions: route oral
Summary of the method: (§6)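 Male Sprague–Dawley rats (~300 g) were dosed orally each day. Blood was drawn from the abdominal vein. Lipoprotein fractions (chylomicron, VLDL, LDL, HDL) were separated by the Hatch–Lees and Havel methods. Each fraction was assayed for cholesterol, triglyceride (enzymatic kit), neutral lipids, phospholipids and Lowry protein. Values are % of 1% CMC vehicle control, N = 6.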

[22] = system: Rattus norvegicus; assay: Compound was evaluated for the hypolipidemic activity at 20 mg/kg per day orally for 14 days on triglycerides content in rat HDL; type: functional; conditions: route oral; summary of the method: as §6
[23] = system: Rattus norvegicus; assay: Compound was evaluated for the hypolipidemic activity at 20 mg/kg per day orally for 14 days on lipid content in rat feces.; type: functional; conditions: route oral; summary of the method: as §4

T1 sequence (Q64505 whole entry): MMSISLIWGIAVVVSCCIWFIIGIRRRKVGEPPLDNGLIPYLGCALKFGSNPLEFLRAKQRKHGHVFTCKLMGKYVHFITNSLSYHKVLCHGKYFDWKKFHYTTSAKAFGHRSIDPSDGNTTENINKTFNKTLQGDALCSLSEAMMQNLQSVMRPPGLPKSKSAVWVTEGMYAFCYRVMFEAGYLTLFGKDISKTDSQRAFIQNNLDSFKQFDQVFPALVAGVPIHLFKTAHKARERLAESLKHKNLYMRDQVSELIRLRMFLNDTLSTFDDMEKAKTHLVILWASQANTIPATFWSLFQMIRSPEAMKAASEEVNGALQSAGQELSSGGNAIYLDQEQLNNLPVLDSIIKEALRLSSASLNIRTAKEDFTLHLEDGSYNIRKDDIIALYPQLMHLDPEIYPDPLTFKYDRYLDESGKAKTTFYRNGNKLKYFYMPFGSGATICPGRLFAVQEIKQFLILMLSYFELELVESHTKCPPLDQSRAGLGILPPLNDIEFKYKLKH

Compound: COc1ccc(C2C(=O)c3ccccc3C2=O)cc1 [ANISINDIONE]
- Control [1]: 59%
- Control [2]: 82%
- activity at 200 µM [3]: 113%
- Control [4]: 100%
- Control [5]: 107%
- Control [6]: 63%
- Control [7]: 92%
- Control [8]: 29%
- Control [9]: 94%
- activity at 384 h [10]: 55%
- Control [11]: 48%
- Control [12]: 48%
- Control [13]: 89%
- Control [14]: 102%
- Control [15]: 60%
- Control [16]: 35%
- Control [17]: 67%
- Control [18]: 99%
- Control [19]: 63%
- Control [20]: 93%
- Control [21]: 72%
- Control [22]: 59%
- Control [23]: 103%
